RGS4 block: RGS4 inhibitors, primary screen, cell-based, HEK293 M3R inducible RGS4, calcium flux. Regulator of G-protein signaling 4 (Homo sapiens), P49798. 310,000 tested, 0.45% active. Fluo-4 calcium flux; hits give high values; triggered by carbachol at its EC20. B-score at 10 µM;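 active means B-score, a plate-corrected calcium signal, over three deviations above library mean, with baseline fluorescence within five deviations of library mean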;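 further: RGS4 expression induced by doxycycline in cells with stable M3 receptor; B-score is computed from the integrated fluorescence ratio over baseline after carbachol; higher B-score means a larger calcium signal and so more RGS4 inhibition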
Target sequence (P49798 whole entry, looked up): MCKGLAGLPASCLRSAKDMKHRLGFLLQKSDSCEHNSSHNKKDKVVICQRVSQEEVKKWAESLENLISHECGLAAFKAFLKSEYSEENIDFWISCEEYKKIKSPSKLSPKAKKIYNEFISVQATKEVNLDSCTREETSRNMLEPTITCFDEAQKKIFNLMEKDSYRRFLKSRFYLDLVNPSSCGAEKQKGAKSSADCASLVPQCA
KCC2 mod: KCC2 cotransporter modulators, thallium flux, primary screen, cell-based, HEK293 KCC2, FluoZin-2 fluorescence, MLSMR; Solute carrier family 12 member 5 (Homo sapiens), Q9H2X9; KCC2 cells, thallium flux FluoZin-2 fluorescence; B-score of Tl+ flux slope (higher = more flux/activation; lower = inhibition) at 10 µM; 190,000 tested, 2.2% active; AID 1456, 2008;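 active means thallium flux slope and its plate-corrected score both differing from the plate sample mean at a set confidence after two filtering rounds, in either direction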;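 further: slope of fluorescence scaled to starting intensity during 10 to 20 s after thallium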
MrgX1 antag: antagonists of human MrgX1 receptor, primary screen, HEK293 cells, Fluo-4 calcium flux; Mas-related G-protein coupled receptor member X1 (Homo sapiens), Q96LB2; BAM8-22 antagonism; hits give low values; B-score at 10 µM; 310,000 tested, 1.3% active;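 active means calcium-response B-score plate-corrected more than 3 library SD below zero, starting fluorescence within 5 deviations, no agonist response on first addition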;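 further: peak minus trough fluorescence over baseline after final BAM8-22 challenge near maximal dose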
Target sequence (Q96LB2 whole entry, looked up): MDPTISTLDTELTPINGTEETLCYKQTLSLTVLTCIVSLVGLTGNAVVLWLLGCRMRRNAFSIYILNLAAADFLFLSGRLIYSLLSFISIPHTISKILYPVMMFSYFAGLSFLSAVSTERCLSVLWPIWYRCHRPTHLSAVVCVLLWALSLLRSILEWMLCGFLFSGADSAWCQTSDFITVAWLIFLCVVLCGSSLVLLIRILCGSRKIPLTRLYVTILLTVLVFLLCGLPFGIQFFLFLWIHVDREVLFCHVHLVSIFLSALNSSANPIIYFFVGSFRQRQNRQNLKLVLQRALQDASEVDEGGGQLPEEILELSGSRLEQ
RGS4 pot: RGS4 potentiators or activators, primary screen, cell-based, HEK293 M3R inducible RGS4, calcium flux; 310,000 tested, 0.92% active; B-score at 10 µM; AID 463111, 2010; carbachol calcium flux Fluo4; hits give low values;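 active means B-score of the integrated calcium signal more than 4 SD below the library mean, with starting fluorescence not abnormally high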;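 further: negative B-score means reduced calcium response which marks RGS4 activation or potentiation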
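Test system: HEK293 cells with stable M3R and inducible RGS4; also added: carbachol at ECmax as muscarinic agonist stimulus; schedule: dye loading 30 min 37 °C, buffer rest 30 min RT; technique: kinetic calcium fluorescence imaging with Fluo4-AM dye, 2 µM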
MrgX1 agonist: agonists of human MrgX1 receptor, primary screen, HEK293 cells, Fluo-4 calcium flux. Mas-related G-protein coupled receptor member X1 (Homo sapiens), Q96LB2. 310,000 tested, 0.44% active. B-score at 10 µM. Fluo-4 calcium fluorescence, agonist mode; hits give high values. AID 588627, 2011;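 active means calcium response B-score plate-corrected fluorescence ratio at least 3 library SD, with starting fluorescence B-score inside 5 SD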
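Test system: HEK293 cells stably expressing human MrgX1 receptor; Input: fifteen thousand cells per well; Dosing: compound delivered in addition one of three; Schedule: overnight seeding, then 1 h dark dye loading; Technique: Fluo-4 NW calcium fluorescence; Measure: B-scored fluorescence response ratio; Controls: positive and negative controls per plate.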
MrgX1 allo act: positive allosteric modulators of MrgX1, primary screen, HEK293 cells, Fluo-4 calcium flux. B-score at 10 µM. FDSS; hits give high values. AID 588675, 2011. Mas-related G-protein coupled receptor member X1 (Homo sapiens), Q96LB2. 310,000 tested, 0.63% active;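 active means plate-corrected calcium response at least 3 library SD above typical, normal starting fluorescence, not activating the receptor alone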;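 further: compound read alongside a low EC10 to EC30 dose of BAM8-22 agonist; peak minus trough fluorescence over baseline measured at the second addition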
KCC2 secondary: KCC2 modulators in sodium-free buffer, confirmation, cell-based, HEK293 KCC2, thallium flux, secondary assay | 3,700 tested, 15% active | shares compounds with KCC2 mod | normalised thallium flux (F/F0 slope) at 10 µM | FluoZin2 fluorescence; hits give high values;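 active means thallium flux slope above the same plate's solvent-only control mean plus 3 SD; inconclusive means the two replicate wells disagree; inactive means no significant difference from solvent-only control wells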
KCC2 bumet counter: thallium flux persisting under bumetanide in KCC2 cells, confirmation, counter-screen for KCC2 modulator project, cell-based, HEK293 KCC2, FluoZin2, secondary assay 3; shares compounds with KCC2 mod; HEK293-KCC2 + bumetanide/ouabain; hits give high values; normalized thallium flux at 10 µM; 3,700 tested, 49% active; AID 1714, 2009;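 active means thallium entry rate above the same plate's blocked-transporter control wells by more than 3 SD; inconclusive means the two repeat wells disagree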;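 further: raw slope of fluorescence over initial fluorescence between 10 and 20 s after thallium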
KCC2 sec2: KCC2 modulators without ouabain present, confirmation, cell-based, HEK293 KCC2, thallium flux, FluoZin2, secondary assay 2 | shares compounds with KCC2 mod | thallium flux FluoZin2 fluorescence; actives lie on both sides; F/F0 rise rate, 10–20 s post-thallium | normalized thallium flux at 10 µM | 3,700 tested, 23% active | AID 1715, 2009;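 active means thallium flux slope more than 3 SD above or below the plate's solvent-only control mean, mostly below; inconclusive means the two repeat wells disagreed; inactive means no significant shift from solvent-only controls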
HEK counter1: thallium flux modulation in parental HEK cells, confirmation, counter-screen for KCC2 modulator project, cell-based, counterscreen 1. shares compounds with KCC2 mod. HEK293 parental cells, thallium flux FluoZin2, ouabain; baseline-ratio fluorescence slope, 10–20 s after thallium. thallium flux rate (normalised fluorescence) at 10 µM. 3,700 tested, 46% active;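 active means thallium flux rate significantly above the same plate's solvent-only control wells, beyond their mean plus 3 SD; inconclusive means the two replicate wells gave conflicting results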
KCC2 ouabain: KCC2 inhibitors and activators, ouabain retest, confirmation, HEK-KCC2 cells | shares compounds with KCC2 mod | HEK293-KCC2, thallium flux FluoZin2 fluorescence; bidirectional: low = inhibitor, high = activator | raw Tl+ flux slope (below DMSO = inhibition, above = activation) at 10 µM | 3,700 tested, 48% active;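 active means thallium flux slope beyond 3 SD from same-plate DMSO control mean in most replicates, usually higher, sometimes lower; inconclusive means repeat tests gave conflicting results; inactive means no significant difference from controls in most replicates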;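 further: slope of initial-normalized fluorescence between seconds 10 and 20 after thallium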
HEK counter2: native HEK Tl+ uptake effects, second counter-screen – HEK cells, counterscreen 2, counter-screen for KCC2 modulator project, confirmation; AID 1718, 2009; 3,700 tested, 33% active; HEK293 parental, thallium flux FluoZin-2 fluorescence slope; thallium flux slope at 10 µM; shares compounds with KCC2 mod;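 active means thallium flux slope above the same plate's solvent-control mean plus 3 SD in both duplicate wells; inconclusive means duplicate wells that disagreed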;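 further: run without ouabain in cells lacking the KCC2 cotransporter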
A number is an active result; n = inactive; u = inconclusive; x = no result shown. Shown are actives, neighbours in structure and some others; about 4.7% of the full set was active somewhere.

SMILES | RGS4 block | KCC2 mod | MrgX1 antag | RGS4 pot | MrgX1 agonist | MrgX1 allo act | KCC2 secondary | KCC2 bumet counter | KCC2 sec2 | HEK counter1 | KCC2 ouabain | HEK counter2
C/C(=N\NC(=O)c1cccc([N+](=O)[O-])c1)c1ccco1 | n | 12 | n | n | n | n | n | 0.025 | n | 0.019 | 0.029 | 0.026
COc1ccc(NC(=O)NCCCN2CCCCC2C)cc1 (configuration not stated) | n | x | n | n | n | n | n | n | n | n | n | n
CC(C)(C)NCC(O)COc1cccc2c1CCC(=O)N2 (configuration not stated) | x | x | n | x | n | n | x | x | x | x | x | x
Cc1oc(-c2ccccc2)nc1CS(=O)CC(=O)N1CCc2ccccc2C1 (configuration not stated) | n | x | n | n | n | n | n | u | 0.024 | n | u | n
COc1ccc(OC)c(NC(=O)C(CCSC)NS(=O)(=O)c2cccs2)c1 (configuration not stated) | n | x | n | n | n | n | x | x | x | x | x | x
Cc1cc(C(C)(C)C)ccc1OCCN1CCCC1 | n | x | n | n | n | n | n | n | n | n | n | u
Cc1ccc(-c2ccc(S(=O)(=O)NCC3CCCO3)cc2)cc1 (configuration not stated) | n | -4.9 | n | n | n | n | n | n | 0.026 | n | u | n
Cc1ccc(C(=O)NC(=S)N2CC(C)OC(C)C2)cc1[N+](=O)[O-] (configuration not stated) | n | x | n | n | n | n | 0.018 | 0.037 | n | 0.021 | 0.035 | 0.013
CCCCOc1ccc(Cc2c(COCC)[nH]c(=S)[nH]c2=O)cc1 | n | 14.7 | n | n | n | n | u | 0.0994 | 0.0427 | 0.0261 | 0.0529 | 0.0283
COc1ccc(-n2c(C)c(C)c3c(NCCCO)ncnc32)cc1 | n | x | n | n | n | n | x | x | x | x | x | x
Cc1ccc(OCC(=O)NCCC2=CCCCC2)cc1 | n | x | n | n | n | n | x | x | x | x | x | x
Oc1c(N=NC(=S)Nc2ccccc2F)c2ccccc2n1Cc1ccccc1 | n | 21 | n | n | n | n | u | 0.046 | n | u | 0.03 | u
CCOC(=O)CSc1nc(C(C)C)nc2sc(C)c(C)c12 | n | n | n | n | n | n | x | x | x | x | x | x
CC(C)CCC(C)NC(=O)CN1C(=O)NC(C)(c2ccc3ccccc3c2)C1=O (configuration not stated) | n | x | n | n | n | n | x | x | x | x | x | x

Assay outcomes: PubChem, several laboratories
